# Assay results as given in ChEMBL document CHEMBL1138735, “Identification of 1,5-naphthyridine derivatives as a novel series of potent and selective TGF-beta type I receptor inhibitors” (J Med Chem, 2004).
# What was measured:
# [1] = biological target: T1, TGF-beta receptor type-1 (Homo sapiens, UniProt P36897); experiment: Stimulation of Transforming growth factor beta receptor I kinase in HepG2 cells; type: functional, cell-based
# T1 sequence (P36897 whole entry): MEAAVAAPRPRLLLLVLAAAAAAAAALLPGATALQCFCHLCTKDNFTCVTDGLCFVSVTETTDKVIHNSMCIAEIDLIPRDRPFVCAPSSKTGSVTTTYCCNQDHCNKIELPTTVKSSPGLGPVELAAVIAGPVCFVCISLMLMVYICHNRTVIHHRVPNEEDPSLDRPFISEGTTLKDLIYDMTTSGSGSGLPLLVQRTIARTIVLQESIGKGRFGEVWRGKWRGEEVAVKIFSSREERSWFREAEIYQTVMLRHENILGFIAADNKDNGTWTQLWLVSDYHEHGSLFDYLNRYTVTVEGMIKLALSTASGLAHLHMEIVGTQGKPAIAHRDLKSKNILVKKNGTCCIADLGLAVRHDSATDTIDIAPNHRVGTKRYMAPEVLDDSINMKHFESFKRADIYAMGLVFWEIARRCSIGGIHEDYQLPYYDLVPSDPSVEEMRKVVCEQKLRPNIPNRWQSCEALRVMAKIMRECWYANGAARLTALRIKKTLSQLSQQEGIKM
# [2] = biological target: T1, TGF-beta receptor type-1; experiment: Binding affinity to Activin A receptor type II-like kinase (ALK5) in fluorescence polarization binding assay; Range is (3.221-19.588)
# Method in brief: (§1)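 Purified recombinant GST-ALK5 (residues 198–503), final 10 nM by active-site titration, in 62.5 mM HEPES pH 7.5, 1 mM DTT, 12.5 mM MgCl2, 1.25 mM CHAPS with 1 nM rhodamine green-labelled ATP-competitive ligand. Test compound added over a concentration range; plates read immediately for fluorescence polarization (ex 485/em 530 nm). Binding pIC50 from concentration–response curves; means of two or more experiments, mean pIC50 converted to IC50, with 95% confidence limits.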
# [3] = biological target: T1, TGF-beta receptor type-1; experiment: Binding affinity to Activin A receptor type II-like kinase (ALK5) in fluorescence polarization binding assay; Range is (0.021-0.042)
# Method in brief: as §1, with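 “series, plate” for “range; plates”, “by” for “for”, “mean” for “means”, “95% confidence limits” for “mean pIC50”, “IC50.” for “IC50, with 95% confidence limits.”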
# [4] = biological target: T1, TGF-beta receptor type-1; experiment: Binding affinity to Activin A receptor type II-like kinase (ALK5) in fluorescence polarization binding assay; Range is (0.289-3.621); method in brief: as §1
# [5] = biological target: T2, MAP kinase p38 (Homo sapiens, UniProt O15264+Q15759+Q16539+P53778); experiment: Displacement of ATP from p38 MAP kinase by fluorescence polarization assay; type: protein assay
# Method in brief: (§2)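 p38 MAP kinase binding measured by fluorescence polarization: displacement of a fluorescently labelled ATP-competitive inhibitor by a compound concentration series gives a binding IC50. Runs were duplicated or repeated as three separate experiments; 95% confidence limits on pIC50 were converted to IC50 limits.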
# [6] = biological target: T1, TGF-beta receptor type-1; experiment: Inhibition of recombinant Activin A receptor type II-like kinase (ALK5) expressed in baculovirus/Sf9 cells; type: cell-based
# [7] = biological target: T1, TGF-beta receptor type-1; experiment: Binding affinity to Activin A receptor type II-like kinase (ALK5) in fluorescence polarization binding assay; Range is (0.029-0.032)
# [8] = biological target: T1, TGF-beta receptor type-1; experiment: Binding affinity to Activin A receptor type II-like kinase (ALK5) in fluorescence polarization binding assay; Range is (0.356-4.455)
# Method in brief: as §1, with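 “series, plate” for “range; plates”, “by” for “for”, “mean” for “means”, “95% confidence limits” for “mean pIC50”, “IC50.” for “IC50, with 95% confidence limits.”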
# [9] = biological target: T1, TGF-beta receptor type-1; experiment: Binding affinity for Activin A receptor type II-like kinase (ALK5) in fluorescence polarization binding assay; method in brief: as §1
# [10] = biological target: T1, TGF-beta receptor type-1; experiment: Binding affinity to Activin A receptor type II-like kinase (ALK5) in fluorescence polarization binding assay; Range is (1.375-9.154)
# Method in brief: as §1, with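 “series, plate” for “range; plates”, “by” for “for”, “mean” for “means”, “95% confidence limits” for “mean pIC50”, “IC50.” for “IC50, with 95% confidence limits.”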
# [11] = biological target: T1, TGF-beta receptor type-1; experiment: Binding affinity to Activin A receptor type II-like kinase (ALK5) in fluorescence polarization binding assay; Range is (2.423-6.540); method in brief: as §1
# [12] = biological target: T1, TGF-beta receptor type-1; experiment: Binding affinity to Activin A receptor type II-like kinase (ALK5) in fluorescence polarization binding assay; Range is (0.783-1.764)
# Method in brief: as §1, with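 “series, plate” for “range; plates”, “by” for “for”, “mean” for “means”, “95% confidence limits” for “mean pIC50”, “IC50.” for “IC50, with 95% confidence limits.”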
# [13] = biological target: T1, TGF-beta receptor type-1; experiment: Binding affinity to Activin A receptor type II-like kinase (ALK5) in fluorescence polarization binding assay; Range is (5.326-22.574)
# Method in brief: as §1, with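 “series, plate” for “range; plates”, “by” for “for”, “mean” for “means”, “95% confidence limits” for “mean pIC50”, “IC50.” for “IC50, with 95% confidence limits.”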
# [14] = biological target: T1, TGF-beta receptor type-1
# [15] = biological target: T1, TGF-beta receptor type-1; experiment: Binding affinity to Activin A receptor type II-like kinase (ALK5) in fluorescence polarization binding assay; Range is (0.864-3.661); method in brief: as §1
# [16] = biological target: T1, TGF-beta receptor type-1; experiment: Binding affinity to Activin A receptor type II-like kinase (ALK5) in fluorescence polarization binding assay; Range is (0.038-0.042)
# Method in brief: as §1, with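 “series, plate” for “range; plates”, “by” for “for”, “mean” for “means”, “95% confidence limits” for “mean pIC50”, “IC50.” for “IC50, with 95% confidence limits.”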
# [17] = biological target: T2, MAP kinase p38; experiment: Displacement of ATP from Mitogen-activated protein kinase p38 in fluorescence polarization assay; Range is (0.242-0.545); method in brief: as §2
# [18] = biological target: T1, TGF-beta receptor type-1; remark: listed apart in the source
# [19] = biological target: T2, MAP kinase p38; experiment: Displacement of ATP from Mitogen-activated protein kinase p38 in fluorescence polarization assay; Range is (0.208-1.155); method in brief: as §2
# [20] = biological target: T1, TGF-beta receptor type-1; remark: listed apart in the source
# [21] = biological target: Mitogen-activated protein kinase kinase kinase 11 (Homo sapiens, UniProt Q16584); experiment: Inhibition of MLK3 kinase binding in fluorescence polarization assay
# [22] = biological target: Ribosomal protein S6 kinase alpha-5 (Homo sapiens, UniProt O75582); experiment: Inhibition of MSK-1 kinase binding in fluorescence polarization assay
# [23] = biological target: Serine/threonine-protein kinase B-raf (Homo sapiens, UniProt P15056); experiment: Inhibition of Protein kinase Raf-B binding in fluorescence polarization assay
# [24] = biological target: Mitogen-activated protein kinase 10 (Homo sapiens, UniProt P53779); experiment: Inhibition of c-Jun N-terminal kinase 3-alpha binding in HTRF assay
# [25] = biological target: Mitogen-activated protein kinase 8 (Homo sapiens, UniProt P45983); experiment: Inhibition of c-Jun N-terminal kinase 1-alpha 1 binding in fluorescence polarization assay
# [26] = biological target: Proto-oncogene tyrosine-protein kinase LCK (Mus musculus, UniProt P06240); experiment: Inhibition of p56 Lck tyrosine kinase binding in HTRF assay
# [27] = biological target: T3, Tyrosine-protein kinase ITK/TSK (Homo sapiens, UniProt Q08881)
# T3 sequence (Q08881 whole entry): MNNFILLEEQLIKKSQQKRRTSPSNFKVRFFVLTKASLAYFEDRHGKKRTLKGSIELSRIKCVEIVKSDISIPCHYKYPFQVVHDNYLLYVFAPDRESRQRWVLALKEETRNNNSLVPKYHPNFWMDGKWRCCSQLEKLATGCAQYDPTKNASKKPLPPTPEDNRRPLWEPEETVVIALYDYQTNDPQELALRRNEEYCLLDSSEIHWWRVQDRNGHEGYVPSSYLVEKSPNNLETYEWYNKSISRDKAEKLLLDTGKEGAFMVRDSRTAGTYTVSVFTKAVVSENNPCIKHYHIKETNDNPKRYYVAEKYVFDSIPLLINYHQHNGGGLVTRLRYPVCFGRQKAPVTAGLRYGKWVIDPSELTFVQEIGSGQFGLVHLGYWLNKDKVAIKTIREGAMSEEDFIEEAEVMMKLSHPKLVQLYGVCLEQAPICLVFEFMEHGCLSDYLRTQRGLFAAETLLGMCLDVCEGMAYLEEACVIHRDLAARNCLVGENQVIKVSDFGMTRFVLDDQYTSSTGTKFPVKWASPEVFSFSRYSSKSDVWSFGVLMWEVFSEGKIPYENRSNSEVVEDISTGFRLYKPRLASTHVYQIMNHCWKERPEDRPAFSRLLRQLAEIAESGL
# Chain of Serine/threonine-protein kinase B-raf (P15056 whole entry): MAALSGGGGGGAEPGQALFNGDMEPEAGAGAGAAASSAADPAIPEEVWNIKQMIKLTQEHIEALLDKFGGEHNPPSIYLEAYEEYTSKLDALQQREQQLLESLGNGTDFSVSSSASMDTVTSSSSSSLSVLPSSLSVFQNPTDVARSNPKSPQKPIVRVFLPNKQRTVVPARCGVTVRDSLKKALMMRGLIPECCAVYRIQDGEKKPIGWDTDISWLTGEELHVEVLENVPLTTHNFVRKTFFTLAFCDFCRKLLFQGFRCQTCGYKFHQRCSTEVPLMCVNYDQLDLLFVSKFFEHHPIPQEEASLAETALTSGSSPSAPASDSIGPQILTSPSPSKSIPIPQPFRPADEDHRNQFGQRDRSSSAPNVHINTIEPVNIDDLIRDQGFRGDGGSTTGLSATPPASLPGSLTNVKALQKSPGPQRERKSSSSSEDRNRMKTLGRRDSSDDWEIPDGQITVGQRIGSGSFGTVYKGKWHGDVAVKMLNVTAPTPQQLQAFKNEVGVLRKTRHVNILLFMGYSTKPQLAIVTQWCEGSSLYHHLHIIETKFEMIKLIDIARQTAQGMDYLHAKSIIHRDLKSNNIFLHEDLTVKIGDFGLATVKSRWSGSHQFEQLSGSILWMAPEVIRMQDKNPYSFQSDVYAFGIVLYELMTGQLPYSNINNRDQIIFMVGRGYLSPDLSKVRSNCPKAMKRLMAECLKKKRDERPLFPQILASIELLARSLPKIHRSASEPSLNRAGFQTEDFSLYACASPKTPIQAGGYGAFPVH
# Chain of Mitogen-activated protein kinase kinase kinase 11 (Q16584 whole entry): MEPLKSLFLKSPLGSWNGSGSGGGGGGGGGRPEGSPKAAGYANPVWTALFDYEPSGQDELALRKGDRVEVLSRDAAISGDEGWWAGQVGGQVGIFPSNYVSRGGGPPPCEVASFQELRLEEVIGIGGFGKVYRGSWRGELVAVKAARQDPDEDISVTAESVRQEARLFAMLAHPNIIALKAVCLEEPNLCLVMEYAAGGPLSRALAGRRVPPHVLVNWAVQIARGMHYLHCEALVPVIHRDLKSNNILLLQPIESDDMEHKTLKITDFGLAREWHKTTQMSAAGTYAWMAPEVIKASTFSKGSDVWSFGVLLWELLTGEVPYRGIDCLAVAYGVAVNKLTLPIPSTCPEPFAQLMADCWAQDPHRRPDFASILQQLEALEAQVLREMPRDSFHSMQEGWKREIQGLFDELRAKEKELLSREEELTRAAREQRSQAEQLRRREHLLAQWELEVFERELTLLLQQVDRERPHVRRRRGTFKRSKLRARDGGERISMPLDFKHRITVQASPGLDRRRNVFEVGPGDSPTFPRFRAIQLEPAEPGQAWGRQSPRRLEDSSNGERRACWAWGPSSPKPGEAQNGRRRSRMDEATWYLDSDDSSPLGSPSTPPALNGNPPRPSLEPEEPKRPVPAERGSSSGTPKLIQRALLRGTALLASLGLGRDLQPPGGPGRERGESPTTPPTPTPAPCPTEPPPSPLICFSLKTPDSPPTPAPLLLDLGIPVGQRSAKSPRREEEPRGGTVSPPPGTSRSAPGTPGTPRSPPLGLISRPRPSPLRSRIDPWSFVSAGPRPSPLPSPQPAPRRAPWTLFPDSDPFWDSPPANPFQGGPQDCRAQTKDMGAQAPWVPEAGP
# Chain of Mitogen-activated protein kinase 10 (P53779 whole entry): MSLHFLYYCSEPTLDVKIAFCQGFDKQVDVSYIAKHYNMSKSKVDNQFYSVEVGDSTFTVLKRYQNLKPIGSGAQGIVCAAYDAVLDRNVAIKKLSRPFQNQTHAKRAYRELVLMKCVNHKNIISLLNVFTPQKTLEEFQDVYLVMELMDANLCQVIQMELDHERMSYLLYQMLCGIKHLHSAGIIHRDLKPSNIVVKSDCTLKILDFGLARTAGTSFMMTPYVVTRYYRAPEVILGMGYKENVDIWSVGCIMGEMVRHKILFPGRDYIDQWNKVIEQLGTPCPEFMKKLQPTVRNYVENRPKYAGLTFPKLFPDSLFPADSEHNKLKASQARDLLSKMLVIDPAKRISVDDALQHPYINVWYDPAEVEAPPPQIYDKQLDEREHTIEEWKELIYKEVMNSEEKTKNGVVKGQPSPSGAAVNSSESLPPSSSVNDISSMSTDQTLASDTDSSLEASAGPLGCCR
# Chain of Mitogen-activated protein kinase 8 (P45983 whole entry): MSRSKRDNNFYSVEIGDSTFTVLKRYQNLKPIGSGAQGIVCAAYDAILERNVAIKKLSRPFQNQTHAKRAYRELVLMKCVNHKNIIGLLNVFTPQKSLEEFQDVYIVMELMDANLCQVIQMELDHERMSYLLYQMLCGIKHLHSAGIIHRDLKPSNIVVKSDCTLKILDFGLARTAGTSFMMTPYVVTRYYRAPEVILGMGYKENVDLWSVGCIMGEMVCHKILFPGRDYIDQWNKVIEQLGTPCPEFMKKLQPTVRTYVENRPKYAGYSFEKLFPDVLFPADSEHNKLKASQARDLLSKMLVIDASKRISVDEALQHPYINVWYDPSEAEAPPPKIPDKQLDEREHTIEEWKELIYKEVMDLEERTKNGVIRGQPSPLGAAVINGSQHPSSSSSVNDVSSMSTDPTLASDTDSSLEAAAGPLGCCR
# Chain of Ribosomal protein S6 kinase alpha-5 (O75582 whole entry): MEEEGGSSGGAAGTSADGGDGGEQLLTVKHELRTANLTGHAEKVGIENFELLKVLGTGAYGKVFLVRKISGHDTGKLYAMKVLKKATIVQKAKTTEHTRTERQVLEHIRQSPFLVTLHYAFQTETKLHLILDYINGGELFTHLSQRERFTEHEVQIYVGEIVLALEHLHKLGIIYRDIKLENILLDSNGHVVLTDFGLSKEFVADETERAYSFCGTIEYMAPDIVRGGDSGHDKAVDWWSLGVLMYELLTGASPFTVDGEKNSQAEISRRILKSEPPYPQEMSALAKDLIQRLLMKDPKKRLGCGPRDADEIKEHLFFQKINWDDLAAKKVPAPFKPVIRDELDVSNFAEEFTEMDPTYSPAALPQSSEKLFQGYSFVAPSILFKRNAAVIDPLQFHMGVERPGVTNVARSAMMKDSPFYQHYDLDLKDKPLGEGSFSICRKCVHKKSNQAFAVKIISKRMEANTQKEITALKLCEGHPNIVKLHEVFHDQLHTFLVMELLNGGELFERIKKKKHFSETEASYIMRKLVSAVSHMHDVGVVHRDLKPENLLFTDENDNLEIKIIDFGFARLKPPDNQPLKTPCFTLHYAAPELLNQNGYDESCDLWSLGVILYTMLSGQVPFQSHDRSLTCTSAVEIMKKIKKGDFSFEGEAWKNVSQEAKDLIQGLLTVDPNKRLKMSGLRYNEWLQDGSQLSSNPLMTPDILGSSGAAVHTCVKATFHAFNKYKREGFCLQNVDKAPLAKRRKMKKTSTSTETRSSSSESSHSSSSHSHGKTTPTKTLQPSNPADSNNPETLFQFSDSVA
# Chain of Proto-oncogene tyrosine-protein kinase LCK (P06240 whole entry): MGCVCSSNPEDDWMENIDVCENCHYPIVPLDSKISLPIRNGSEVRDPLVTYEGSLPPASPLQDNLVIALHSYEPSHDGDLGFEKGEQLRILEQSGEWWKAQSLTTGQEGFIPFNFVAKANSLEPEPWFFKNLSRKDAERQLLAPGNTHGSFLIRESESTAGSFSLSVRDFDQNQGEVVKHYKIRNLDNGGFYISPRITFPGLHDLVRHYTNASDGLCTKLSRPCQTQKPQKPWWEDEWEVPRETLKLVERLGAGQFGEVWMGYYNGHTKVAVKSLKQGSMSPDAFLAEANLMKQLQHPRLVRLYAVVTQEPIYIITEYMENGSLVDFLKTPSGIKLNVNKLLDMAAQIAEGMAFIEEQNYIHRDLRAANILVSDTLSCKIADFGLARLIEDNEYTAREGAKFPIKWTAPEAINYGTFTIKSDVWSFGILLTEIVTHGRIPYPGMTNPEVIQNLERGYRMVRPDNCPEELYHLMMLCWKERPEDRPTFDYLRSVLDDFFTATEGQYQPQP
smiles,measurement,setting,value
Nc1nc(-c2ccccn2)c(-c2ccnc3ncccc23)s1,IC50,[1],> 10000 nM
same,IC50,[2],7940 nM
Cc1ccnc2ccc(-c3sc(N)nc3-c3ccccn3)nc12,IC50,[1],220 nM
same,IC50,[3],30 nM
Nc1nc(-c2cc(Cl)ccn2)c(-c2ccnc3ccccc23)s1,IC50,[1],> 10000 nM
same,IC50,[4],1020 nM
c1ccc(-c2n[nH]cc2-c2ccc3ncccc3n2)nc1,IC50,[1],50 nM
same,IC50,[5],> 16000 nM
same,IC50,[6],19 nM
same,IC50,[7],30 nM
Nc1nc(-c2ccccc2F)c(-c2ccnc3ccccc23)s1,IC50,[1],6670 nM
same,IC50,[8],1250 nM
COc1ccccc1-c1nc(N)sc1-c1ccnc2ccccc12,IC50,[9],> 10000 nM
same,IC50,[1],> 10000 nM
Nc1nc(-c2ccccn2)c(-c2ccc3ccccc3n2)s1,IC50,[1],> 10000 nM
same,IC50,[10],3540 nM
Cc1ccc(-c2nc(N)sc2-c2ccnc3ccccc23)nc1,IC50,[9],> 10000 nM
same,IC50,[1],> 10000 nM
Nc1nc(-c2cccnc2)c(-c2ccnc3ccccc23)s1,IC50,[1],> 10000 nM
same,IC50,[11],3980 nM
Cc1cccc(-c2nc(N)sc2-c2ccc3ncccc3n2)n1,IC50,[5],> 16000 nM
CCOc1ccc2nc(-c3sc(N)nc3-c3ccccn3)ccc2n1,IC50,[9],> 10000 nM
same,IC50,[1],> 10000 nM
Nc1nc(-c2nccs2)c(-c2ccnc3ccccc23)s1,IC50,[1],6580 nM
same,IC50,[12],1170 nM
Nc1nc(-c2ccccn2)c(-c2cccc3ccccc23)s1,IC50,[1],> 10000 nM
same,IC50,[13],11000 nM
Cc1ccc2nccc(-c3sc(N)nc3-c3ccccn3)c2n1,IC50,[1],260 nM
same,IC50,[14],380 nM
Nc1nc(-c2ccc(Cl)cn2)c(-c2ccnc3ccccc23)s1,IC50,[1],> 10000 nM
same,IC50,[15],1770 nM
Nc1nc(-c2ccccn2)c(-c2ccc3ncccc3n2)s1 [GW693481X],IC50,[1],120 nM
same,IC50,[5],> 16000 nM
same,IC50,[6],20 nM
same,IC50,[16],40 nM
Nc1nc(-c2cccc(Cl)c2)c(-c2ccc3ncccc3n2)s1 [GW780159X],IC50,[17],360 nM
same,IC50,[1],10 nM
same,IC50,[6],10 nM
same,IC50,[18],20 nM
Nc1nc(-c2ccc(F)cc2)c(-c2ccc3ncccc3n2)s1 [GW785804X],IC50,[19],490 nM
same,IC50,[1],30 nM
same,IC50,[6],10 nM
same,IC50,[20],40 nM
Cc1cccc(-c2n[nH]cc2-c2ccc3ncccc3n2)n1 [GW786460X],IC50,[21],> 16000 nM
same,IC50,[22],> 16000 nM
same,IC50,[23],> 16000 nM
same,IC50,[24],> 16000 nM
same,IC50,[25],> 16000 nM
same,IC50,[26],> 16000 nM
same,IC50,[27],> 16000 nM
